Assay results taken from ChEMBL document CHEMBL4152273, “Development of novel amino-quinoline-5,8-dione derivatives as NAD(P)H:quinone oxidoreductase 1 (NQO1) inhibitors with potent antiproliferative activities” (Eur J Med Chem, 2018).
pIC50: −log10 of the molar value. Calls of active or inactive are those of the source. The calls are words filed in the database; no cut-off is given here.

Tests used:
[1] = target: T1, NAD(P)H dehydrogenase [quinone] 1 (Homo sapiens, UniProt P15559); experiment: Inhibition of NQO1 activity in human HeLaS3 cells incubated for 24 hrs measured every 20 secs for 5 mins; format: cell-based
T1 sequence (P15559 whole entry): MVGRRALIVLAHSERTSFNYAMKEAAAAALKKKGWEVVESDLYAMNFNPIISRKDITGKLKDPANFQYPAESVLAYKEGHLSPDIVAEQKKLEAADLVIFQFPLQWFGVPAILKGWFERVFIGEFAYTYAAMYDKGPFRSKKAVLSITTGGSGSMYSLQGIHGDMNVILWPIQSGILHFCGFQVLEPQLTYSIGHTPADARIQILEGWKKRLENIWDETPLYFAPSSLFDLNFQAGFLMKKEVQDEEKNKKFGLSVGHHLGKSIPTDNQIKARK

[2] = target: T1, NAD(P)H dehydrogenase [quinone] 1; experiment: Inhibition of NQO1 activity in human KBVIN cells incubated for 24 hrs measured every 20 secs for 5 mins; format: cell-based
[3] = test system: HeLa S3; experiment: Increase in ROS production in human HeLaS3 cells after 24 hrs in presence of H2O2 by DCFH-DA dye based flow cytometry; format: functional, cell-based
[4] = species: Homo sapiens; experiment: Increase in ROS production in human KBVIN cells after 24 hrs in presence of H2O2 by DCFH-DA dye based flow cytometry; format: functional, cell-based
[5] = test system: HeLa S3; experiment: Induction of mitochondrial membrane potential loss in human HeLaS3 cells after 24 hrs by MITO-ID MP dye based assay; format: functional, cell-based
In short: (§1)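 Cells plated at 2.5 × 10^5/mL and treated with 0.01–5 μM, CCCP as positive control or DMSO vehicle for 24 h at 37 °C. MITO-ID MP dye loaded in the dark for 30 min at 37 °C, then fluorescence read at Ex 490 nm and Em 590 nm.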

[6] = species: Homo sapiens; experiment: Induction of mitochondrial membrane potential loss in human KBVIN cells after 24 hrs by MITO-ID MP dye based assay; format: functional, cell-based; in short: as §1
[7] = Cytotoxicity against human KBVIN cells assessed as decrease in cell viability after 72 hrs in presence of NQO1 inhibitor dicoumarol by MTT assay; format: functional, cell-based; details: in the assay text read “SRB assay” for “MTT assay”
In short: (§2)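 NQO1 dependency: cells co-treated for 72 h with test compound plus […] or 40 mM N-acetylcysteine. Viability read by SRB: TCA fixation, 0.04% sulforhodamine B staining, acetic acid wash, dye solubilized in 10 mM Tris base, absorbance at 515 nm. Results given as IC50 or mean ± SD; three independent measurements.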

[8] = test system: HeLa S3; experiment: Cytotoxicity against human HeLaS3 cells assessed as decrease in cell viability after 72 hrs in presence of NQO1 inhibitor dicoumarol by MTT assay; format: functional, cell-based; details: HeLa S3, 72 h, in the assay text read “SRB assay” for “MTT assay”; in short: as §2
[9] = test system: HeLa S3; experiment: Cytotoxicity against human HeLaS3 cells assessed as decrease in cell viability after 72 hrs in presence of free radical scavenger NAc by MTT assay; format: functional, cell-based; details: HeLa S3, 72 h, in the assay text read “SRB assay” for “MTT assay”; in short: as §2
[10] = Cytotoxicity against human KBVIN cells assessed as decrease in cell viability after 72 hrs in presence of free radical scavenger NAc by MTT assay; format: functional, cell-based; details: in the assay text read “SRB assay” for “MTT assay”; in short: as §2
[11] = Cytotoxicity against human EEC assessed as decrease in cell viability after 72 hrs by MTT assay
In short: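 Endometrial epithelial cells maintained in RPMI-1640 with 10% FBS at 37 °C, 5% CO2. Exposed 72 h to the indicated concentrations, proliferation assessed by MTT; inhibition (%) reported as mean ± SD of three independent experiments.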

[12] = test system: HeLa S3; experiment: Induction of apoptosis in human HeLaS3 cells assessed as annexin V-positive cells at 0.2 uM after 72 hrs by annexin V-FITC/PI dual staining based flow cytometry relative to control; format: functional
In short: (§3)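 Cells cultured overnight, then exposed in triplicate to 0.2, 0.6 or 1.8 μM or vehicle for 72 h. Annexin V-positive percentage given as mean ± SD of three independent experiments.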

[13] = test system: HeLa S3; experiment: Induction of apoptosis in human HeLaS3 cells assessed as annexin V-positive cells at 0.6 uM after 72 hrs by annexin V-FITC/PI dual staining based flow cytometry relative to control; format: functional; in short: as §3
[14] = test system: HeLa S3; experiment: Induction of apoptosis in human HeLaS3 cells assessed as annexin V-positive cells at 1.8 uM after 72 hrs by annexin V-FITC/PI dual staining based flow cytometry relative to control; format: functional; in short: as §3
[15] = test system: HeLa S3; experiment: Induction of apoptosis in human HeLaS3 cells after 72 hrs by annexin V-FITC/PI dual staining based flow cytometry; format: functional, cell-based; in short: as §3
[16] = test system: HeLa S3; experiment: Induction of apoptosis in human HeLaS3 cells assessed as increase in Bax expression levels after 72 hrs by Western blot analysis; format: functional, cell-based
In short: (§4)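 Sub-confluent cells at 1.5 × 10^5/mL treated 72 h in DMEM with 10% FBS at the indicated doses or 0.1% DMSO vehicle. Lysates immunoblotted for Bax, Bcl-2 and caspase-3, detected with HRP secondary antibodies and chemiluminescence. Band densities normalized to β-actin by densitometry; mean ± SD of three separate experiments.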

[17] = test system: HeLa S3; experiment: Induction of apoptosis in human HeLaS3 cells assessed as decrease in Bcl-2 expression levels after 72 hrs by Western blot analysis; format: functional, cell-based; in short: as §4
[18] = test system: HeLa S3; experiment: Induction of apoptosis in human HeLaS3 cells assessed as increase in caspase-3 cleavage at 0.2 to 1.8 uM after 72 hrs by Western blot analysis; format: functional, cell-based; in short: as §4

Structure (SMILES): COC(=O)/C=C/c1cccc(CNC2=CC(=O)c3ncccc3C2=O)c1
- pIC50 [1]: 5.28
- pIC50 [2]: 6.28
- Activity [3]: Dose-dependent effect
- Activity [4]: Dose-dependent effect
- Activity [5]: Dose-dependent effect
- Activity [6]: Dose-dependent effect

Structure (SMILES): CN1CCN(c2ccc(NC3=CC(=O)c4ncccc4C3=O)cc2)CC1
- pIC50 [7]: < 5.52
- pIC50 [8]: < 5.52
- pIC50 [9]: < 5.52
- pIC50 [10]: < 5.52
- Activity [3]: Dose-dependent effect
- Activity [4]: Dose-dependent effect
- Activity [5]: Dose-dependent effect
- Activity [6]: Dose-dependent effect

Structure (SMILES): CN1CCN(c2ccc(NC3=CC(=O)c4cccnc4C3=O)cc2)CC1
- pIC50 [7]: < 5.52
- pIC50 [8]: < 5.52
- pIC50 [9]: < 5.52
- pIC50 [10]: < 5.52
- pIC50 [1]: 6.36
- pIC50 [2]: 6.24
- Activity [3]: Dose-dependent effect
- Activity [4]: Dose-dependent effect
- Activity [5]: Dose-dependent effect
- Activity [6]: Dose-dependent effect
- Activity [11]: Non-Toxic
- Activity [12]: 12.8%
- Activity [13]: 27.6%
- Activity [14]: 66.3%
- Activity [15]: Dose-dependent effect
- Activity [16]: Dose-dependent effect
- Activity [17]: Dose-dependent effect
- Activity [18]: Active

Structure (SMILES): O=C1C=C(NCCc2c[nH]c3ccccc23)C(=O)c2ncccc21
- pIC50 [1]: 5.20
- pIC50 [2]: 6.26
- Activity [3]: Dose-dependent effect
- Activity [4]: Dose-dependent effect
- Activity [5]: Dose-dependent effect
- Activity [6]: Dose-dependent effect
